Laboratory results as given in ChEMBL document CHEMBL1127349, “6,7,8,9-Tetrahydro-N,N-di-n-propyl-3H-benzindol-8-amines. Derivatives as potent and orally active serotonin 5-HT1A receptor agonists” (J Med Chem, 1994).
Calls of active or inactive are those of the source. The rule behind the calls is not given here.

Experiments:
Rattus norvegicus [1] = experiment: Motor activity was measured by motility testing on injecting the compound subcutaneously into rats at the dose of 12.5 umol/kg; format: functional
Outline: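 Rats given reserpine 5 mg/kg sc 18 h beforehand, then test compound sc in neck (n = 4). Placed singly in photocell motility meters straight after dosing; counts recorded for 30 min, gross behaviour observed throughout. Value as counts/30 min with SEM.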

[2] = target: T1, 5-hydroxytryptamine receptor 1A (Rattus norvegicus, UniProt P19327); experiment: Displacement of the radioligand [3H]8-OH-DPAT from 5-hydroxytryptamine 1A receptor
T1 sequence (P19327 whole entry): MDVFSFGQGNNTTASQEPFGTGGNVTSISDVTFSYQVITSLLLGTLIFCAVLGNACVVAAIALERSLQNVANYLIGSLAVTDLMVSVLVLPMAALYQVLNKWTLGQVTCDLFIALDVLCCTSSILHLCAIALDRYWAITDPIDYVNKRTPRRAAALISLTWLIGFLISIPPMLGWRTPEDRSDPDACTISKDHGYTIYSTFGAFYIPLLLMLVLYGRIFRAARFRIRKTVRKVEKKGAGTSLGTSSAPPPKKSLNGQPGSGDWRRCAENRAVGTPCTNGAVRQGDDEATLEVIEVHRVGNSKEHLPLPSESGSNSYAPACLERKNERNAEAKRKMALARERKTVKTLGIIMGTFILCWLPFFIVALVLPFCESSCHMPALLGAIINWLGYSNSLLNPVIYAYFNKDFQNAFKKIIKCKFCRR
Outline: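 Rat whole brain minus brain stem and cerebellum, washed membranes in 50 mM Tris pH 8.0 with 120 mM NaCl, 4 mM CaCl2, 4 mM MgCl2, 10 μM pargyline. Nonspecific with 10 μM 5-HT. IC50 by semilog linear regression, Ki via Cheng–Prusoff; 3–7 experiments, triplicates.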

D(2) dopamine receptor = D(2) dopamine receptor (Rattus norvegicus, UniProt P61169); experiment: Displacement of the radioligand [3H]spiperone from D2 receptor
D(2) dopamine receptor, sequence (P61169 whole entry): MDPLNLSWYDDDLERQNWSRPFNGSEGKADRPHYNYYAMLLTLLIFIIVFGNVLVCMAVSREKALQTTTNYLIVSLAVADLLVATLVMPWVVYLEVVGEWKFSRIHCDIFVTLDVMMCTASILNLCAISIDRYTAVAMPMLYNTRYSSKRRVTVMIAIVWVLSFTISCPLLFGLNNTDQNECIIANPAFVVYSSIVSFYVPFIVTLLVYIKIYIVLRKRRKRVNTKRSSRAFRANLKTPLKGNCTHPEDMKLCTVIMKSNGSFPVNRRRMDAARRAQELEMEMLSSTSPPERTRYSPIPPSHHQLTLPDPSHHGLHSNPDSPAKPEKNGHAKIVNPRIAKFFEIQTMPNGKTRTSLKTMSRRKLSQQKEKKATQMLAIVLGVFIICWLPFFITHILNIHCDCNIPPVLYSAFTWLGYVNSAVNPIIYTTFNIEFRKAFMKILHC
Outline: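 Rat striatal membranes in 50 mM potassium phosphate buffer, incubated with 0.5 nM [3H]spiperone (3 mg tissue) 10 min at 37 °C. Nonspecific binding defined with 10 μM 6,7-ADTN. IC50 converted to Ki by Cheng–Prusoff; 3–7 experiments, each concentration in triplicate.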

Rattus norvegicus [3] = experiment: The concentration yielding a half maximal decrease of the DOPA was determined in rat limbic system; Partial response at 50 umol/kg; format: functional, organism-based
Rattus norvegicus [4] = experiment: The concentration yielding a half maximal decrease of the 5-HTP was determined in rat limbic system; inactive at 50 umol/kg; format: functional, organism-based
Outline: (§1)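 Reserpine-pretreated (5 mg/kg sc, 18 h) male Sprague-Dawley rats, 200–300 g; compounds in saline given sc. DOPA and 5-HTP in limbic system, striatum and hemispheres measured by HPLC with electrochemical detection. Dose–response curves of 4–6 doses (n = 4) per area, fitted to variable-slope sigmoid on log data to give ED50.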

Rattus norvegicus [5] = experiment: The concentration yielding a half maximal decrease of the DOPA was determined in rat brain striatum; Partial response at 50 umol/kg; format: functional, organism-based
Rattus norvegicus [6] = experiment: The concentration yielding a half maximal decrease of the 5-HTP was determined in rat brain hemispheres; Partial response at 50 umol/kg; format: functional, organism-based; outline: as §1
Rattus norvegicus [7] = experiment: The concentration yielding a half maximal decrease of the 5-HTP was determined in rat brain striatum; inactive at 50 umol/kg; format: functional, organism-based; outline: as §1
Rattus norvegicus [8] = experiment: The concentration yielding a half maximal decrease of the DOPA was determined in rat brain hemispheres; inactive at 50 umol/kg; format: functional, organism-based; outline: as §1
Rattus norvegicus [9] = organism: Rattus norvegicus; experiment: The concentration yielding a half maximal decrease of the 5-HTP was determined in rat brain striatum.; format: functional
Rattus norvegicus [10] = experiment: The concentration yielding a half maximal decrease of the DOPA was determined in rat brain hemispheres; Inactive at 50 umol/kg; format: functional, organism-based; outline: as §1
Rattus norvegicus [11] = organism: Rattus norvegicus; experiment: The concentration yielding a half maximal decrease of the 5-HTP was determined in rat brain hemispheres.; format: functional
Rattus norvegicus [12] = organism: Rattus norvegicus; experiment: The concentration yielding a half maximal decrease of the 5-HTP was determined in rat limbic system.; format: functional
Rattus norvegicus [13] = organism: Rattus norvegicus; experiment: The concentration yielding a half maximal decrease of the DOPA was determined in rat limbic system.; format: functional
Rattus norvegicus [14] = organism: Rattus norvegicus; experiment: Log concentration to inhibit 5-HTP accumulation was determined in rat brain hemispheres; format: functional; outline: as §1
Rattus norvegicus [15] = organism: Rattus norvegicus; experiment: Log concentration to inhibit 5-HTP accumulation was determined in rat limbic system; format: functional; outline: as §1
Rattus norvegicus [16] = organism: Rattus norvegicus; experiment: Log concentration to inhibit DOPA accumulation was determined in rat brain striatum; format: functional; outline: as §1
Rattus norvegicus [17] = organism: Rattus norvegicus; experiment: Log concentration to inhibit DOPA accumulation was determined in rat limbic system; format: functional; outline: as §1
Rattus norvegicus [18] = organism: Rattus norvegicus; experiment: Log concentration to inhibit 5-HTP accumulation was determined in rat brain striatum; format: functional; outline: as §1
Rattus norvegicus [19] = organism: Rattus norvegicus; experiment: The concentration yielding a half maximal decrease of the DOPA was determined in rat brain striatum.; format: functional
Rattus norvegicus [20] = experiment: The concentration yielding a half maximal decrease of the DOPA was determined in rat limbic system; Partial response 50 umol/kg; format: functional, organism-based
Rattus norvegicus [21] = experiment: The concentration yielding a half maximal decrease of the DOPA was determined in rat brain striatum; Partial response 50 umol/kg; format: functional, organism-based
Rattus norvegicus [22] = experiment: The concentration yielding a half maximal decrease of the 5-HTP was determined in rat brain hemispheres; inactive at 50 umol/kg; format: functional, organism-based; outline: as §1
Rattus norvegicus [23] = experiment: The concentration yielding a half maximal decrease of the DOPA was determined in rat brain hemispheres; Partial response at 50 umol/kg; format: functional, organism-based; outline: as §1
Rattus norvegicus [24] = experiment: The concentration yielding a half maximal decrease of the DOPA was determined in rat brain hemispheres; inactive at 12.5 umol/kg; format: functional, organism-based; outline: as §1
Rattus norvegicus [25] = organism: Rattus norvegicus; experiment: The concentration yielding a half maximal decrease of the DOPA was determined in rat brain striatum; format: functional; outline: as §1
Rattus norvegicus [26] = organism: Rattus norvegicus; experiment: The concentration yielding a half maximal decrease of the 5-HTP was determined in rat brain hemispheres; format: functional; outline: as §1
Rattus norvegicus [27] = organism: Rattus norvegicus; experiment: The concentration yielding a half maximal decrease of the 5-HTP was determined in rat limbic system; format: functional; outline: as §1
Rattus norvegicus [28] = organism: Rattus norvegicus; experiment: The concentration yielding a half maximal decrease of the DOPA was determined in rat limbic system; format: functional
Rattus norvegicus [29] = experiment: Motor activity was measured by motility testing on injecting the compound subcutaneously into rats at the dose of 0.02 umol/kg (1a) and 3.5 umol/kg (1b)
Rattus norvegicus [30] = experiment: The concentration yielding a half maximal decrease of the DOPA was determined in rat limbic system; inactive at 50 umol/kg; format: functional, organism-based
Rattus norvegicus [31] = experiment: The concentration yielding a half maximal decrease of the DOPA was determined in rat brain striatum; inactive at 50 umol/kg; format: functional, organism-based

Row | Compound | Activity (Rattus norvegicus [1]) | Ki [2] | Ki (D(2) dopamine receptor) | ED50 (Rattus norvegicus [4]) | ED50 (Rattus norvegicus [7]) | ED50 (Rattus norvegicus [8]) | pED50 (Rattus norvegicus [14]) | pED50 (Rattus norvegicus [15]) | pED50 (Rattus norvegicus [16]) | pED50 (Rattus norvegicus [17]) | pED50 (Rattus norvegicus [18]) | further results
1 | CCCN(CCC)C1CCc2ccc3[nH]ccc3c2C1 (stereo not given) | 177 Counts 30min-1 | – | – | – | – | – | – | – | – | – | – | –
2 | CCCN(CCC)C1CCc2ccc3cc[nH]c3c2C1 (stereo not given) | 119 Counts 30min-1 | 220 nM | 145 nM | inactive | inactive | inactive | – | – | – | – | – | ED50 (Rattus norvegicus [3]): Weak activity; ED50 (Rattus norvegicus [5]): Weak activity; ED50 (Rattus norvegicus [6]): Weak activity
3 | CCCN(CCC)[C@H]1CCc2ccc3[nH]cc(C#N)c3c2C1 | 300 Counts 30min-1 | 2.9 nM | 8020 nM | – | – | – | 6.81 | 7.93 | 4.29 | 4.37 | 7.05 | ED50 (Rattus norvegicus [9]): 0.089 µmol/kg; ED50 (Rattus norvegicus [10]): inactive; ED50 (Rattus norvegicus [11]): 0.15 µmol/kg; ED50 (Rattus norvegicus [12]): 0.12 µmol/kg; ED50 (Rattus norvegicus [13]): 42 µmol/kg; ED50 (Rattus norvegicus [19]): 52 µmol/kg
4 | CCCN(CCC)C1CCc2ccc3c(c2C1)NCC3 (stereo not given) | – | 410 nM | 650 nM | inactive | inactive | inactive | – | – | – | – | – | ED50 (Rattus norvegicus [20]): Weak activity; ED50 (Rattus norvegicus [21]): Weak activity; ED50 (Rattus norvegicus [22]): inactive
5 | CCCN(CCC)C1CCc2ccc3[nH]cc(Cl)c3c2C1 (stereo not given) | – | 12.6 nM | 317 nM | – | – | – | 5.85 | 5.86 | 5.47 | 5.43 | 5.78 | ED50 (Rattus norvegicus [9]): 1.7 µmol/kg; ED50 (Rattus norvegicus [23]): Weak activity; ED50 (Rattus norvegicus [11]): 1.4 µmol/kg; ED50 (Rattus norvegicus [12]): 1.4 µmol/kg; ED50 (Rattus norvegicus [13]): 3.7 µmol/kg; ED50 (Rattus norvegicus [19]): 3.4 µmol/kg
6 | CCCN(CCC)C1CCc2ccc3[nH]cc(C=O)c3c2C1 (stereo not given) | – | – | – | – | – | – | 6.88 | 6.95 | 5.48 | 6.52 | 7.18 | ED50 (Rattus norvegicus [24]): inactive; ED50 (Rattus norvegicus [25]): 3.3 µmol/kg; ED50 (Rattus norvegicus [26]): 0.13 µmol/kg; ED50 (Rattus norvegicus [27]): 0.11 µmol/kg; ED50 (Rattus norvegicus [28]): 0.3 µmol/kg; Counts/30 min (Rattus norvegicus [29]): 231
7 | CCCN(CCC)[C@@H]1CCc2ccc3[nH]ccc3c2C1 | 82 Counts 30min-1 | – | – | – | – | – | – | – | – | – | – | –
8 | CCCN(CCC)C1CCc2ccc3c(CC(F)(F)F)c[nH]c3c2C1 (stereo not given) | 74 Counts 30min-1 | – | 2330 nM | inactive | inactive | inactive | – | – | – | – | – | ED50 (Rattus norvegicus [30]): inactive; ED50 (Rattus norvegicus [22]): inactive; ED50 (Rattus norvegicus [31]): inactive
